Results as given in ChEMBL document CHEMBL1287654, “Anticancer activity of N-bis(trifluoromethyl)alkyl-N'-(polychlorophenyl) and N'-(1,2,4-triazolyl) ureas” (2010).

Assays:
Format in all cases: functional
SNB-75 = assay: Growth inhibition of human SNB75 cells after 48 hrs by sulforhodamine B assay; conditions: SNB-75, 48 h
Procedure, shortened: (§1)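 NCI 60-cell-line main screen across nine tumor types, with five log dose range per compound. GI50 is the molar concentration giving half growth inhibition, reported as the log of the molar concentration that inhibits 50% net cell growth.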

SF-268 [1] = assay: Growth inhibition of human SF268 cells assessed as cell growth at 100 uM after 48 hrs by sulforhodamine B assay relative to control; conditions: SF-268, 48 h, read-out: Activity
Procedure, shortened: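 One-dose pre-test on MCF7, NCI-H460 and SF-268. Cells were inoculated and pre-incubated on a microtiter plate, then given a single 10^-4 M dose and incubated 48 h. Growth was read spectrophotometrically and expressed as percent of untreated control cells; negative values indicate cell kill.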

HCT-15 = assay: Growth inhibition of human HCT15 cells after 48 hrs by sulforhodamine B assay; conditions: HCT-15, 48 h
Procedure, shortened: (§2)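 NCI 60-cell-line main test over a five-log dose range. GI50 is the molar concentration giving half-growth inhibition, reported as log molar. Subpanel values are median GI50 across that subpanel's lines. Where 50% inhibition was not reached within the tested interval, the highest tested concentration was used.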

[2] = Growth inhibition of human CNS cancer cell after 48 hrs by sulforhodamine B assay; conditions: Cancer cell lines; procedure, shortened: as §2
[3] = Growth inhibition of human prostate cancer cell after 48 hrs by sulforhodamine B assay; conditions: Cancer cell lines
Procedure, shortened: (§3)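 Subpanel median growth inhibitory concentration: the average sensitivity of each tumor-type subpanel of the NCI 60-cell-line panel, derived from per-cell-line GI50 values. GI50 values came from a five log dose range and are expressed as log molar concentration for 50% net growth inhibition.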

MOLT-4 = assay: Growth inhibition of human MOLT4 cells after 48 hrs by sulforhodamine B assay; conditions: MOLT-4, 48 h; procedure, shortened: as §2
UO-31 = assay: Growth inhibition of human UO31 cells after 48 hrs by sulforhodamine B assay; conditions: UO-31, 48 h; procedure, shortened: as §1
IGROV-1 = assay: Growth inhibition of human IGROV1 cells after 48 hrs by sulforhodamine B assay; conditions: IGROV-1, 48 h; procedure, shortened: as §2
TK-10 = assay: Growth inhibition of human TK10 cells after 48 hrs by sulforhodamine B assay; conditions: TK-10, 48 h; procedure, shortened: as §1
[4] = Growth inhibition of human colon cancer cell after 48 hrs by sulforhodamine B assay; conditions: Cancer cell lines; procedure, shortened: as §3
EKVX = assay: Growth inhibition of human EKVX cells after 48 hrs by sulforhodamine B assay; procedure, shortened: as §2
U-251 = assay: Growth inhibition of human U251 cells after 48 hrs by sulforhodamine B assay; conditions: U-251, 48 h; procedure, shortened: as §1
OVCAR-8 = assay: Growth inhibition of human OVCAR8 cells after 48 hrs by sulforhodamine B assay; conditions: OVCAR-8, 48 h; procedure, shortened: as §2
[5] = Growth inhibition of human leukemia cell after 48 hrs by sulforhodamine B assay; procedure, shortened: as §3
HCT-116 = assay: Growth inhibition of human HCT116 cells after 48 hrs by sulforhodamine B assay; conditions: HCT-116, 48 h; procedure, shortened: as §2
[6] = Growth inhibition of human renal cancer cell after 48 hrs by sulforhodamine B assay; conditions: Cancer cell lines; procedure, shortened: as §3
MDA-N = assay: Growth inhibition of human MDA-N cells after 48 hrs by sulforhodamine B assay; procedure, shortened: as §2
RXF 393 = assay: Growth inhibition of human RXF393 cells after 48 hrs by sulforhodamine B assay; conditions: RXF 393, 48 h; procedure, shortened: as §2
NCI-H322M = assay: Growth inhibition of human NCI-H322M cells after 48 hrs by sulforhodamine B assay; procedure, shortened: as §2
A498 = assay: Growth inhibition of human A498 cells after 48 hrs by sulforhodamine B assay; conditions: A498, 48 h; procedure, shortened: as §2
CCRF-CEM = assay: Growth inhibition of human CCRF-CEM cells after 48 hrs by sulforhodamine B assay; procedure, shortened: as §2
SF-295 = assay: Growth inhibition of human SF295 cells after 48 hrs by sulforhodamine B assay; conditions: SF-295, 48 h; procedure, shortened: as §2
COLO 205 = assay: Growth inhibition of human COLO205 cells after 48 hrs by sulforhodamine B assay; conditions: COLO 205, 48 h; procedure, shortened: as §2
SK-MEL-28 = assay: Growth inhibition of human SK-MEL-28 cells after 48 hrs by sulforhodamine B assay; conditions: SK-MEL-28, 48 h; procedure, shortened: as §2
KM12 = assay: Growth inhibition of human KM12 cells after 48 hrs by sulforhodamine B assay; conditions: KM12, 48 h; procedure, shortened: as §2
SF-268 [7] = assay: Growth inhibition of human SF268 cells after 48 hrs by sulforhodamine B assay; conditions: SF-268, 48 h; procedure, shortened: as §2
NCI-H226 = assay: Growth inhibition of human NCI-H226 cells after 48 hrs by sulforhodamine B assay; conditions: NCI-H226, 48 h; procedure, shortened: as §2
T47D = assay: Growth inhibition of human T47D cells after 48 hrs by sulforhodamine B assay; procedure, shortened: as §1

SMILES | GI50 (SNB-75) | growth at 100 µM (SF-268 [1]) | GI50 [2] | GI50 [3] | GI50 (MOLT-4) | GI50 (UO-31) | GI50 (IGROV-1) | GI50 (TK-10) | GI50 [4] | GI50 [5] | GI50 (HCT-116) | GI50 [6] | GI50 (MDA-N) | GI50 (RXF 393) | GI50 (A498) | GI50 (SF-295) | GI50 (COLO 205) | GI50 (SK-MEL-28) | GI50 (KM12) | GI50 (SF-268 [7]) | further results
CCC(NC(=O)Nc1cc(Cl)ccc1Cl)(C(F)(F)F)C(F)(F)F | 3.63 µM | -99% | 4.47 µM | 3.16 µM | 3.72 µM | 2.63 µM | 5.62 µM | 2.24 µM | 4.68 µM | 3.8 µM | 3.24 µM | 3.89 µM | 4.17 µM | 10 µM | 4.17 µM | 3.47 µM | 1.82 µM | 12 µM | 4.07 µM | 4.79 µM | GI50 (HCT-15): 4.07 µM; GI50 (EKVX): 3.16 µM; GI50 (U-251): 2.95 µM; GI50 (OVCAR-8): 5.25 µM; GI50 (NCI-H322M): 1.78 µM; GI50 (CCRF-CEM): 4.07 µM; GI50 (NCI-H226): 6.17 µM
CC(NC(=O)Nc1cc(Cl)ccc1Cl)(C(F)(F)F)C(F)(F)F | 4.07 µM | 50% | 20 µM | 5.75 µM | 9.55 µM | 2.4 µM | 17.8 µM | 19.5 µM | 7.08 µM | 9.12 µM | 4.9 µM | 15.1 µM | > 100 µM | 77.6 µM | > 100 µM | 3.47 µM | 4.17 µM | > 100 µM | 4.37 µM | 72.4 µM | GI50 (T47D): 3.47 µM; GI50 (NCI-H226): 19.5 µM
